Measurements reported in paper PMC3080470 (Biopharmaceutics & drug disposition, 2011).
Where two headings read alike, the source gives them in different places. Marks after values point to notes of the source that are not given here. Numbered stars: 1 amine (or outer) side, 2 acyl side, 3 side chain; on linkers, the order of the positions; unused ones are H or OH. Bridge positions count the residues as written; N and C are the ends. Square brackets hold non-standard residues; d marks the D form. Peptide text beside a SMILES is read from it. * marks the point of attachment. hTyr(3S-OH,4S-OH,3'-OSO3H) = N[C@H](C(=O)O)[C@H](O)[C@@H](O)c1ccc(O)c(OS(=O)(=O)O)c1; Orn(4R-OH,5R-OH) = O=C([C@H](C[C@@H](O)[C@@H](O)N[*:3])N[*:1])[*:2]; Pro(3S-OH,4S-Me) = C[C@H]1CN[C@H](C(=O)O)[C@H]1O; X1 = CCCCCOc1ccc(-c2cc(-c3ccc(C(=O)*)cc3)no2)cc1; Gln(3R-OH) = NC(=O)C[C@@H](O)[C@H](N)C(=O)O; Hyp = O=C(O)[C@@H]1C[C@@H](O)CN1

Columns and labels:
[1] = cited from earlier work
[2] = adult; well-stirred model, fu 0.004, QH 21 ml/min/kg; ref Yanni et al. [8]; cited from earlier work
[3] = cited from earlier work; remark: listed apart in the source
[4] = tested on: sandwich-cultured human hepatocytes; settings: cited from earlier work
[5] = Micafungin serum fraction unbound by equilibrium dialysis; format: in vitro ADME; settings: human, pH 7.4
Summary of the method: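 Serum from neonates (23–40 wk gestation, postnatal 1–52 days, 0.6–3.5 kg; n=6) or adults (n=6) spiked with 10 μM test compound. Dialysed against an equal volume of 100 mM sodium phosphate, pH 7.4, for 4.5 hr at 37°C with 100 rpm shaking. Both sides quantified by HPLC-fluorescence (ex 273/em 464 nm) with diclofenac internal standard and matrix-matched calibration. fu = buffer/serum concentration.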

[6] = human adult, ref Yanni et al. [8]

Compound	plasma protein binding ([1]; in humans and animals) [%]	binding to plasma proteins ([1]; stated in abstract, no reference given) [%]	Calculated Biliary Cl [2] [mL/min/kg]	Calculated Plasma Cl [2] [mL/min/kg]	Observed Biliary Cl [3, 6] [mL/min/kg]	Observed Plasma Cl [3, 6] [mL/min/kg]	Observed Plasma Cl ([3]; human neonate, ref Heresi et al. [5])	share of plasma clearance that occurs via biliary elimination of the parent drug ([3]; pharmacokinetic studies with 14C-micafungin)	Intrinsic Biliary Cl ([4]; adult, sandwich-cultured human hepatocytes, B-CLEAR, ref Yanni et al. [8]) [µL/min/mg]	Intrinsic Accumulation Cl ([4]; adult, sandwich-cultured human hepatocytes, ref Yanni et al. [8]) [µL/min/mg]	In vitro intrinsic accumulation Cl ([4]; sandwich-cultured human hepatocytes from adult liver donors, no albumin) [µL/min/mg]	fraction unbound at 4.5 hr, 10 μM ([5]; serum from adults)	fraction unbound at 4.5 hr, 10 μM ([5]; serum from neonates)	unbound fraction in blood [1]	clearance in neonates (< 3 months) compared to older children (2-11y) ([3]; human)
CCCCCOc1ccc(-c2cc(-c3ccc(C(=O)N[C@H]4C[C@@H](O)[C@@H](O)NC(=O)[C@@H]5[C@@H](O)[C@@H](C)CN5C(=O)[C@H]([C@H](O)CC(N)=O)NC(=O)[C@H]([C@H](O)[C@@H](O)c5ccc(O)c(OS(=O)(=O)O)c5)NC(=O)[C@@H]5C[C@@H](O)CN5C(=O)[C@H]([C@@H](C)O)NC4=O)cc3)no2)cc1 [Micafungin] (X1-[Orn(4R-OH,5R-OH)]T[Hyp][hTyr(3S-OH,4S-OH,3'-OSO3H)][Gln(3R-OH)][Pro(3S-OH,4S-Me)]; lactam 1-C)	> 99	> 99.5	0.101 ± 0.062	0.175 ± 0.012	0.160	0.229	0.622 ^# ml/min/kg	approximately 90%	14 ± 9	24 ± 2	23.5 ± 1.6	0.004	0.033		
Caspofungin														about 3.5%	significantly lower
